Measured values from different studies.
Each line is one published result; the experiments were not run side by side.
PIK3CA C420R: Phosphatidylinositol 4,5-bisphosphate 3-kinase catalytic subunit alpha isoform (PIK3CA, Homo sapiens, UniProt P42336, C420R)
PIK3CA: Phosphatidylinositol 4,5-bisphosphate 3-kinase catalytic subunit alpha isoform (PIK3CA, Homo sapiens, UniProt P42336)
PIK3CA I800L: Phosphatidylinositol 4,5-bisphosphate 3-kinase catalytic subunit alpha isoform (PIK3CA, Homo sapiens, UniProt P42336, I800L)
PIK3CA H1047Y: Phosphatidylinositol 4,5-bisphosphate 3-kinase catalytic subunit alpha isoform (PIK3CA, Homo sapiens, UniProt P42336, H1047Y)
PIK3CA E545K: Phosphatidylinositol 4,5-bisphosphate 3-kinase catalytic subunit alpha isoform (PIK3CA, Homo sapiens, UniProt P42336, E545K)
PIK3CA E545A: Phosphatidylinositol 4,5-bisphosphate 3-kinase catalytic subunit alpha isoform (PIK3CA, Homo sapiens, UniProt P42336, E545A)
PIK3CA Q546K: Phosphatidylinositol 4,5-bisphosphate 3-kinase catalytic subunit alpha isoform (PIK3CA, Homo sapiens, UniProt P42336, Q546K)
PIK3CA E542K: Phosphatidylinositol 4,5-bisphosphate 3-kinase catalytic subunit alpha isoform (PIK3CA, Homo sapiens, UniProt P42336, E542K)
PIK3CA H1047L: Phosphatidylinositol 4,5-bisphosphate 3-kinase catalytic subunit alpha isoform (PIK3CA, Homo sapiens, UniProt P42336, H1047L)

For `CO[C@@H](C)c1c(Nc2ccc([C@H](N(C)C(=O)C3CCS(=O)(=O)CC3)C(F)(F)F)cc2)cnc2cc(Cl)nn12`, the remaining binding was 93% (PIK3CA C420R; cell-free assay, competition with immobilised ligand; 1 µM).
For `Cc1c(-c2ccccc2)oc2c(C(=O)OCCN3CCCCC3)cccc2c1=O`, the remaining binding was 100% (PIK3CA; cell-free assay, competition with immobilised ligand; 0.1 µM).
With `C[C@H]1CCN(c2nccc(-c3cnn4ncccc34)n2)C1` the remaining binding was 95% (PIK3CA I800L; binding; 1 µM).
With `CN1CCN(c2ccc(Nc3nccc(-c4ccccc4)n3)cc2C(F)(F)F)CC1` the remaining binding was 90% (PIK3CA H1047Y; binding; 10 µM).
With `O=C(c1ccc(Nc2ncc(Cl)c(-c3cc4ccccc4s3)n2)cc1)N1CCC(N2CCCC2)CC1` the remaining binding was 97% (PIK3CA I800L; binding, competition with immobilised ligand; 1 µM).
With `Cc1c(NC(=O)c2cc(C(N)=O)nc3cc(F)ccc23)c(C(F)(F)F)nn1Cc1ccc(C(C)(C)C)cc1` the remaining binding was 100% (PIK3CA C420R; cell-free assay, competition with immobilised ligand; 1 µM).
For `CN(C)c1nccc(-c2cnn3ncccc23)n1`, the remaining binding was 83% (PIK3CA E545K; binding; 1 µM).
`CNC(=O)[C@@H]1CC[C@@H](n2c(-c3ccc4cnccc4c3)nc3ccc(C(=O)NCc4cccc(C(N)=O)c4)cc32)C1` gave a remaining binding of 89% (PIK3CA E545A; binding, competition with immobilised ligand; 1 µM).
`C[C@H](c1cccc(C#N)c1)n1cc(Cl)cc(C(N)=O)c1=N` gave a remaining binding of 100% (PIK3CA Q546K; cell-free assay, competition with immobilised ligand; 1 µM).
With `CC1CCCN1c1nccc(-c2cnn3ncccc23)n1` (stereo not shown) the remaining binding was 43% (PIK3CA E542K; binding; 1 µM).
For `O=C(NCCCC1CCCCC1)c1ccc(CNC(=O)c2cnn(-c3ccccc3)c2C(F)(F)F)cc1`, the remaining binding was 86% (PIK3CA H1047L; cell-free assay, competition with immobilised ligand; 0.1 µM).
`COc1ncc2cc3ccccc3nc2c1C#N` has a remaining binding of 100% (PIK3CA E542K; cell-free assay, competition with immobilised ligand; 5 µM).
`O=C(c1ccc(Nc2ncc(Cl)c(-c3ccc(Cl)s3)n2)cc1)N1CCC(N2CCCC2)CC1` gave a remaining binding of 100% (PIK3CA Q546K; binding, competition with immobilised ligand; 1 µM).
With `CN(C)c1nccc(-c2cnc3ncccn23)n1` the remaining binding was 90% (PIK3CA E545A; binding; 1 µM).
`O=C(c1ccc(Nc2nccc(-c3cc4ccccc4s3)n2)cc1)N1CCC(N2CCCC2)CC1` gave a remaining binding of 100% (PIK3CA I800L; binding, competition with immobilised ligand; 1 µM).
`COc1cnc(Nc2cccc(S(N)(=O)=O)c2)nc1N1CCN(c2ccccc2)C(=O)C1` has a remaining binding of 100% (PIK3CA; binding, competition with immobilised ligand; 1 µM).
For `c1cncc(-c2cccc(Nc3nccc(NC4CCCCC4)n3)c2)c1`, the remaining binding was 89% (PIK3CA H1047Y; binding, competition with immobilised ligand; 10 µM).
With `O=C(Nc1c[nH]nc1C(=O)NC1CCNCC1)c1cc(F)cc(F)c1` the remaining binding was 100% (PIK3CA H1047Y; binding, competition with immobilised ligand; 1 µM).
For `Cc1cnc(Nc2ccc(C(=O)N3CCC(N4CCCC4)CC3)cc2)nc1-c1cc2ccccc2s1`, the remaining binding was 65% (PIK3CA H1047Y; binding, competition with immobilised ligand; 1 µM).
`N[C@@H]1CCN(c2nccc(-c3cnn4ncccc34)n2)C1` gave a remaining binding of 71% (PIK3CA I800L; binding; 1 µM).
`Nc1ncc2c(n1)-c1c([nH]c3ccc(C#CC4CC4)cc13)CCCC2` has a remaining binding of 98% (PIK3CA Q546K; binding, competition with immobilised ligand; 1 µM).
With `O=C(NCCCN1CCOCC1)c1ccc(Nc2nccc(-c3cc4ccccc4s3)n2)cc1` the remaining binding was 40% (PIK3CA E545K; binding, competition with immobilised ligand; 1 µM).
With `CN(CCCC(F)(F)F)c1nccc(-c2cnn3ncccc23)n1` the remaining binding was 100% (PIK3CA I800L; binding; 1 µM).
`CN1CCN(c2ccc(Nc3nccc(-c4cccc([N+](=O)[O-])c4)n3)cc2C(F)(F)F)CC1` has a remaining binding of 36% (PIK3CA E542K; binding; 10 µM).
With `CN(c1nccc(-c2cnn3ncccc23)n1)C1CC1` the remaining binding was 100% (PIK3CA H1047L; binding; 1 µM).
With `O=C(NCC1CCOCC1)c1n[nH]cc1NC(=O)c1c(F)cccc1F` the remaining binding was 77% (PIK3CA Q546K; binding, competition with immobilised ligand; 1 µM).
For `C[C@@H](c1ccc(-n2cnc3c(N)ncnc32)cc1)N1CCc2nn(C)c(Cc3ccccc3)c2C1=O`, the remaining binding was 63% (PIK3CA H1047L; binding, competition with immobilised ligand; 0.1 µM).
`C=CC(=O)N1CCC(C(=O)NCC(=O)N2CCN(c3nc(-c4cnc(N)nc4C(F)F)nc(N4CCOCC4)n3)CC2)CC1` gave a remaining binding of 0.5% (PIK3CA E545A; binding, competition with immobilised ligand; 1 µM).
With `CCN(CC)Cc1cc(Nc2ccnc3cc(Cl)ccc23)ccc1O` the remaining binding was 93% (PIK3CA; cell-free assay, competition with immobilised ligand; 10 µM).
With `CS(=O)(=O)NCC[C@H](NC(=O)c1cncc2c1cnn2-c1ccc(F)cc1)c1ccnc(S(C)(=O)=O)c1` the remaining binding was 83% (PIK3CA; cell-free assay, competition with immobilised ligand; 1 µM).
`CCN1CCN(Cc2ccc(C(=O)Nc3ccc(C)c(Oc4ccc5c(c4)CC(=O)N5)c3)cc2C(F)(F)F)CC1` gave a remaining binding of 100% (PIK3CA H1047Y; binding, competition with immobilised ligand; 1 µM).
With `CCCOc1ccc([C@H]2[C@H](C(=O)O)[C@@H](c3ccc4c(c3)OCO4)CN2CC(=O)Nc2c(CC)cccc2CC)cc1` the remaining binding was 81% (PIK3CA I800L; cell-free assay, competition with immobilised ligand; 1 µM).
`CN(C)c1ncc(F)c(-c2cnn3ncccc23)n1` has a remaining binding of 46% (PIK3CA C420R; binding; 1 µM).
`CS(=O)(=O)N1CCCC(NC(=O)[C@H](CCC2CCCCC2)NC(=O)c2ccc(CNC(=O)c3cnc4ccccn34)cc2)C1` (stereo partly shown) has a remaining binding of 100% (PIK3CA H1047L; cell-free assay, competition with immobilised ligand; 0.1 µM).
With `COc1cnc(Nc2cccc(S(N)(=O)=O)c2)nc1N1CCN(c2ccccc2)CC1` the remaining binding was 72% (PIK3CA E545K; binding, competition with immobilised ligand; 1 µM).
The remaining binding of `O=C(NCCCN1CCOCC1)c1ccc(Nc2ncc(Cl)c(-c3ccc(Cl)s3)n2)cc1` is reported as 100% (PIK3CA E545A; binding, competition with immobilised ligand; 1 µM).
For `O=C1CCc2cc(Nc3cc(OC4CCOCC4)c([N+](=O)[O-])cc3Cl)ccc2N1`, the remaining binding was 79% (PIK3CA; cell-free assay, competition with immobilised ligand; 1 µM).
